From ChEMBL document CHEMBL1145798, “Deoxyribonucleoside 2'- or 3'-mixed disulfides: prodrugs to target ribonucleotide reductase and/or to inhibit HIV reverse transcription” (J Med Chem, 2003)
pEC50, pIC50: −log10 of the molar value. Active and inactive are the calls of the source. The rule behind the calls is not given here.

How the values were obtained:
L1210 = assay: Antiproliferative activity was determined against murine leukemia cells (L1210); type: functional, cell-based; details: Mus musculus
In short: (§1)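 Cytostatic assay on proliferating cell cultures (human CEM, Molt4/C8; murine L1210, FM3A). IC50 is the compound concentration that inhibits cell proliferation by 50%.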

CCRF-CEM [1] = assay: Antiproliferative activity was determined against human T-lymphocyte cells-CEM; type: functional, cell-based; in short: as §1
[2] = test system: Human immunodeficiency virus 1; assay: Effective concentration against cytopathicity of HIV-1 strain (HTLV IIIB) in CEM cell line; type: functional, organism-based; details: Human immunodeficiency virus 1, CCRF-CEM
In short: (§2)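 HIV-1 or HIV-2 (ROD) infected CEM cell cultures. EC50 is the compound concentration that protects cells against virus-induced cytopathicity by 50%.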

[3] = test system: Human immunodeficiency virus 2; assay: Effective concentration against cytopathicity of HIV-2 strain (ROD) in CEM cell line; type: functional, organism-based; details: Human immunodeficiency virus 2, CCRF-CEM; in short: as §2
FM3A = assay: Antiproliferative activity was determined against murine mammary carcinoma cells (FM3A); type: functional, cell-based; details: Mus musculus; in short: as §1
MOLT-4 = assay: Antiproliferative activity was determined against human T-lymphocyte cells -Molt4/C8; type: functional, cell-based; in short: as §1
CCRF-CEM [4] = assay: Concentration required to lower intracellular dATP levels in CEM/SS cells; type: functional, Homo sapiens
In short: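 CEM/SS cells exposed for 24 h at 37 °C across a dose range, then counted. dATP was measured in methanolic cell extracts by an enzymatic assay, elongation of radiolabeled oligonucleotide primers annealed to complementary templates, expressed per million viable cells. IC(dATP-50) is the concentration that depletes intracellular dATP by 50%. Mean ± SD of at least two independent experiments.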

[5] = test system: Human immunodeficiency virus 1; assay: Inhibitory activity against HIV-1 strain (HTLV IIIB) in MT-4 cell line; type: functional; details: Human immunodeficiency virus 1, MT4; read-out: ED50 (the source's name)
CCRF-CEM [6] = assay: Cytotoxicity was determined towards CEM/SS cells (MTT); type: functional; details: Homo sapiens
In short: (§3)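 Cytotoxicity in CEM/SS cells measured by MTT read-out, reported as CC50.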

CCRF-CEM [7] = assay: Cytotoxicity was determined towards CEM/SS cells using MTT assay; type: functional; details: Homo sapiens; in short: as §3
MT4 [8] = assay: Effective dose against HIV-1 strain (HTLV IIIB) in MT-4 cell line; Not active; type: functional, cell-based; details: Homo sapiens
MT4 [9] = assay: Cytotoxicity towards infected MT-4 cell line; type: functional; details: Homo sapiens, read-out: CD50 (the source's name)
MT4 [10] = assay: Effective dose against HIV-1 strain (HTLV IIIB) in infected MT-4 cell line; type: functional; details: Homo sapiens, read-out: ED50 (the source's name)
MOLT-4 (Homo sapiens) = assay: Antiproliferative activity was determined against human T-lymphocyte cells -Molt4/C8
FM3A (Mus musculus) = assay: Antiproliferative activity was determined against murine mammary carcinoma cells (FM3A)

Row | Structure (SMILES) | pIC50 (L1210) | pIC50 (CCRF-CEM [1]) | pEC50 [2] | pEC50 [3] | pIC50 (FM3A) | pIC50 (MOLT-4) | ICdATP-50 (CCRF-CEM [4]) [µM] | pEC50 [5] | CC50 (CCRF-CEM [6]) [µM] | CC50 (CCRF-CEM [7]) [µM] | NA (MT4 [8]) | CC50 (MT4 [9]) [µM] | pEC50 (MT4 [10]) | pIC50 (MOLT-4 (Homo sapiens)) | pIC50 (FM3A (Mus musculus))
1 | C[C@H](Cn1cnc2c(N)ncnc21)OCP(=O)(O)O [TENOFOVIR ANHYDROUS] | < 3.46 | < 3.46 | 5.38 | 5.52 | < 3.46 | < 3.46 | – | – | – | – | – | – | – | – | –
2 | CCCSS[C@H]1C(O)[C@@H](CO)O[C@H]1n1ccc(N)nc1=O (stereo partly drawn) | – | – | – | – | – | – | 50 | – | – | – | – | – | – | – | –
3 | Nc1ccn([C@H]2C[C@H](S)[C@@H](CO)O2)c(=O)n1 | – | – | – | – | – | – | – | 4.70 | – | – | – | – | – | – | –
4 | CSS[C@H]1C[C@H](n2cc(C)c(=O)[nH]c2=O)O[C@@H]1CO | 4.43 | 3.81 | 5.00 | 4.43 | 3.55 | 4.60 | – | – | 120 | – | – | – | – | – | –
5 | Nc1ccn([C@@H]2O[C@H](CO)C(O)[C@@H]2S)c(=O)n1 (stereo partly drawn) | 3.17 | 3.52 | < 3.47 | < 3.47 | < 3.17 | 3.19 | – | – | – | – | – | – | – | – | –
6 | CSS[C@H]1C(O)[C@@H](CO)O[C@H]1n1ccc(N)nc1=O (stereo partly drawn) | 3.46 | 4.09 | < 4.19 | < 4.19 | < 3.19 | 3.59 | 50 | – | – | 330 | – | – | – | – | –
7 | Cc1cn([C@H]2C[C@H](N=[N+]=[N-])[C@@H](CO)O2)c(=O)[nH]c1=O [ZIDOVUDINE] | – | < 3.43 | 8.40 | – | – | < 3.43 | – | – | – | – | – | – | – | – | –
8 | Cc1cn([C@H]2C[C@H](SS[C@H]3C[C@H](n4cc(C)c(O)nc4=O)O[C@@H]3CO)[C@@H](CO)O2)c(=O)nc1O | < 3.41 | < 3.41 | 4.30 | 4.22 | < 3.41 | 3.49 | – | – | – | – | inactive | 34 | 4.80 | – | –
9 | Cc1cn([C@H]2C[C@H](S)[C@@H](CO)O2)c(=O)[nH]c1=O | < 3.11 | < 3.11 | < 3.41 | < 3.41 | – | – | – | – | – | – | – | – | – | < 3.11 | < 3.11
10 | CSS[C@H]1C(O)[C@@H](CO)O[C@H]1n1ccc(=O)[nH]c1=O (stereo partly drawn) | 3.49 | 3.80 | < 4.19 | < 4.19 | < 3.19 | 3.66 | – | – | – | – | – | – | – | – | –
